Published values gathered from unrelated publications.
Compare with care: the assays were run in different laboratories.
Read-out: cell growth or viability

The IC50 of `Cc1ccc(S(=O)(=O)n2cc(/C=N/NC(=O)c3cccc(Cl)c3)c3ccccc32)cc1` is reported as over 50 µM (MCF-10A; MTT; 48 h).
`CC(C)(C)[C@H](NC(=O)/C=C/c1ccc(OP(=O)(O)O)cc1)C(=O)N1CCC[C@H]1C(=O)N(c1ccccc1)c1ccc(I)cc1` gave an IC50 of 3.07 µM (JHH7; CCK-8).
`CC(=O)c1ccc2cc(S(=O)(=O)Nc3ccc(Br)cc3)ccc2c1` has an IC50 of 95.8 µM (MDCK; neutral red; 48 h).
`C=CC(C)(C)c1[nH]cnc1/C=C1/NC(=O)[C@H](C(C)C)NC1=O` has an IC50 of 2 µM (NCI-H446; SRB).
The IC50 of `COc1cccc2c1C(=O)c1c(O)c3c(c(O)c1C2=O)C[C@@](O)(C(=O)CO)C[C@@H]3O[C@H]1C[C@H](N)[C@H](O)[C@H](C)O1` is reported as 0.0365 µM (NCI-H446; 96 h).
`Cc1ccc(S(=O)(=O)n2cc(/C=N/NC(=O)c3cc4ccccc4cc3O)c3ccccc32)cc1` has an IC50 of over 50 µM (MCF-10A; MTT; 48 h).
`COc1ccc2c(c1)/C(=N/NC(N)=S)C(=O)N2CCn1ncc2c(=O)[nH]cnc21` has an IC50 of 77.5 µg/mL (BALB/3T3 clone A31; SRB; 72 h).
`CC(C)[C@@H](C)NC(=O)c1cc(-c2cc3ccccc3n2C)cc(C(=O)NCCc2ccccn2)n1` gave an IC50 of 25.3 µM (JHH7; CCK-8).
For `CNC(=O)c1cc(Oc2ccc(NC(=O)Nc3ccc(Cl)c(C(F)(F)F)c3)cc2)ccn1`, the IC50 was 0.42 µg/mL (BALB/3T3 clone A31; SRB; 72 h).
`COc1cccc2c1C(=O)c1c(O)c3c(c(O)c1C2=O)C[C@@](O)(C(=O)CO)C[C@@H]3O[C@H]1C[C@H](N)[C@H](O)[C@H](C)O1` gave an IC50 of 70 µM (MDCK; neutral red; 48 h).
For `COc1cc(C2C3=C(COC3=O)N(CCO)c3cc4c(cc32)CCC4)cc(OC)c1OC` (stereo not drawn), the IC50 was 0.85 µM (4T1; ATP luminescence; 48 h).
With `Nc1ncnc2c1ncn2CCN1C(=O)C(=O)c2cc(Cl)ccc21` the IC50 was 24.4 µg/mL (BALB/3T3 clone A31; SRB; 72 h).
`CCOC(=O)c1c(C)nc2ccc(-c3cccc(F)c3)cc2c1O` has an IC50 of at least 100 µM (MCF-10A; MTT; 48 h).
`Clc1ccc(-c2cc(CNc3cccc4cccnc34)on2)c(Cl)c1` gave an IC50 of 33 µM (K562; MTS; 72 h).
For `Cc1ncsc1-c1ccc([C@H](C)NC(=O)[C@@H]2C[C@@H](O)CN2C(=O)[C@@H](NC(=O)CN2CCN(c3cc(-c4ccccc4O)nnc3N)CC2)C(C)(C)C)cc1`, the IC50 was 0.0092 µM (VCaP; ATP luminescence; 7 days).
`CC(=O)c1ccc2cc(S(=O)(=O)Nc3ccccn3)ccc2c1` gave an IC50 of 88.8 µM (MDCK; neutral red; 48 h).
The IC50 of `COc1ccc2c(c1)C(=O)C(=O)N2CCn1cnc2c(N)ncnc21` is reported as 55.3 µg/mL (BALB/3T3 clone A31; SRB; 72 h).
The IC50 of `FC(F)(F)c1cc(OCc2cc(-c3ccc(Cl)cc3Cl)no2)c2ccccc2n1` is reported as over 100 µM (K562; MTS; 72 h).
The IC50 of `Cc1ccc(S(=O)(=O)n2cc(/C=N/NC(=O)c3ccccc3Br)c3ccccc32)cc1` is reported as over 50 µM (MCF-10A; MTT; 48 h).
For `Nc1ncnc2c1ncn2CCN1C(=O)C(=O)c2cc(F)ccc21`, the IC50 was 47.2 µg/mL (BALB/3T3 clone A31; SRB; 72 h).
`Cc1ccc(S(=O)(=O)n2cc(/C=N/NC(=O)Cc3ccc(F)cc3F)c3ccccc32)cc1` gave an IC50 of over 50 µM (MCF-10A; MTT; 48 h).
`O=c1cc(OCc2cc(-c3ccccc3)no2)c2ccccc2o1` has an IC50 of over 100 µM (K562; MTS; 72 h).
The IC50 of `Cc1ccc(S(=O)(=O)n2cc(/C=N/NC(=O)Cc3cc(F)cc(F)c3)c3ccccc32)cc1` is reported as over 50 µM (MCF-10A; MTT; 48 h).
The IC50 of `CC(C)[C@@H]1NC(=O)/C(=C/c2cnc[nH]2)NC1=O` is reported as over 15 µM (NCI-H446; SRB).
The IC50 of `Nc1ccn([C@@H]2O[C@H](CO)[C@@H](O)C2(F)F)c(=O)n1` is reported as 3.37 µg/mL (4T1; MTT; 48 h).
With `Nc1nnc(-c2ccccc2O)cc1N1CC2CCC(C1)N2c1ccnc(F)c1` the IC50 was over 1 µM (VCaP; ATP luminescence; 7 days).
For `Cc1ccc(S(=O)(=O)n2cc(/C=N/NC(=O)Cc3ccccc3C(F)(F)F)c3ccccc32)cc1`, the IC50 was over 50 µM (MCF-10A; MTT; 48 h).
For `CC(=O)c1ccc2cc(S(=O)(=O)Nc3cccnc3)ccc2c1`, the IC50 was 20.7 µM (MDCK; neutral red; 48 h).
With `Cc1ccc(S(=O)(=O)n2cc(/C=N/NC(=O)c3ccc(C(F)(F)F)cc3)c3ccccc32)cc1` the IC50 was over 50 µM (MCF-10A; MTT; 48 h).
`N#Cc1ccc(-c2cc(COc3cc(C(F)(F)F)nc4ccccc34)on2)cc1` has an IC50 of 83.2 µM (K562; MTS; 72 h).
